Measured values collected from several papers.
Compare with care: the assays were run in different laboratories.
Target: Phosphorylase b kinase gamma catalytic chain, skeletal muscle/heart isoform (PHKG1, Homo sapiens, UniProt Q16816)

O=C(O)[C@H]1[C@H](Cn2nnc3ccccc3c2=O)CC[C@@H]1C(=O)c1ccc(OCCC2CCOCC2)cc1 gave a remaining binding of 74% (cell-free assay; competition with immobilised ligand; 1 µM).
For CN(C)c1nccc(-c2cnc3ncccn23)n1, the remaining binding was 100% (binding; 1 µM).
The remaining binding of c1cncc(-c2cccc(Nc3nccc(NC4CCCCC4)n3)c2)c1 is reported as 75% (binding; competition with immobilised ligand; 10 µM).
O=C(NCC1CCOCC1)c1n[nH]cc1NC(=O)c1c(F)cccc1F gave a remaining binding of 100% (binding; competition with immobilised ligand; 1 µM).
F[C@@H]1CCN(c2nccc(-c3cnn4ncccc34)n2)C1 gave a remaining binding of 100% (binding; 1 µM).
With Cc1cnc(Nc2ccc(C(=O)N3CCC(N4CCCC4)CC3)cc2)nc1-c1cc2ccccc2s1 the remaining binding was 54% (binding; competition with immobilised ligand; 1 µM).
For O=C(N[C@H]1CCCCC/C=C\C2C[C@@]2(C(=O)O)NC(=O)[C@@H]2C[C@@H](Oc3ccncc3)CN2C1=O)OC1CCCC1 (stereo partly shown), the remaining binding was 88% (binding; competition with immobilised ligand; 1 µM).
For C[C@@H](c1ccc(-n2cnc3c(N)ncnc32)cc1)N1CCc2nn(C)c(Cc3ccccc3)c2C1=O, the remaining binding was 90% (binding; competition with immobilised ligand; 0.1 µM).
For COc1ccc2cc(OCC3(C(=O)O)CN(C(=O)c4ccc(F)cc4)C3)ccc2c1, the remaining binding was 100% (cell-free assay; competition with immobilised ligand; 1 µM).
With O=C(c1ccc(Nc2nccc(-c3cc4ccccc4s3)n2)cc1)N1CCC(N2CCCC2)CC1 the remaining binding was 96% (binding; competition with immobilised ligand; 1 µM).
The remaining binding of CCC(=N\O)/C(C)=C/c1ccc(F)cc1 is reported as 100% (cell-free assay; competition with immobilised ligand; 1 µM).
With CN(C)c1ncc(F)c(-c2cnn3ncccc23)n1 the remaining binding was 100% (binding; 1 µM).
The remaining binding of COc1cnc(Nc2cccc(S(N)(=O)=O)c2)nc1N1CCN(c2ccccc2)C(=O)C1 is reported as 100% (binding; competition with immobilised ligand; 1 µM).
With C=CC(=O)N1CCC(C(=O)NCC(=O)N2CCN(c3nc(-c4cnc(N)nc4C(F)F)nc(N4CCOCC4)n3)CC2)CC1 the remaining binding was 100% (binding; competition with immobilised ligand; 1 µM).
For C[C@@H]1CCN(c2nccc(-c3cnn4ncccc34)n2)C1, the remaining binding was 100% (binding; 1 µM).
CC1=C(C#N)C(c2ccc3c(c2)c(NC(=O)c2ccccc2C)nn3C)C(C#N)=C(C)N1 gave a remaining binding of 91% (cell-free assay; competition with immobilised ligand; 1 µM).
For CN(C)c1nccc(-c2cnn3ncccc23)n1, the remaining binding was 100% (binding; 1 µM).
O=C(NCc1ncc(C(F)(F)F)cc1Cl)c1ccc2c(c1)C1(CCS(=O)(=O)CC1)[C@@H](C1CC1)N2S(=O)(=O)c1ccc(F)cc1 gave a remaining binding of 100% (cell-free assay; competition with immobilised ligand; 1 µM).
With CN(CCCC(F)(F)F)c1nccc(-c2cnn3ncccc23)n1 the remaining binding was 100% (binding; 1 µM).
The remaining binding of O=C(c1ccc(Nc2ncc(Cl)c(-c3ccc(Cl)s3)n2)cc1)N1CCC(N2CCCC2)CC1 is reported as 85% (binding; competition with immobilised ligand; 1 µM).
c1cnn2ncc(-c3ccnc(N4CCC45COC5)n3)c2c1 has a remaining binding of 85% (binding; 1 µM).
The remaining binding of FC(F)(F)Oc1cccc(-c2cnc3ccc(-c4ccncc4)nn23)c1 is reported as 43% (cell-free assay; competition with immobilised ligand; 5 µM).
